According to ChEMBL document CHEMBL4270668, “Design, Synthesis, Molecular Dynamics Simulation, and Functional Evaluation of a Novel Series of 26RFa Peptide Analogues Containing a Mono- or Polyalkyl Guanidino Arginine Derivative” (J Med Chem, 2018):
Starred links: 1 amine or outer side, 2 acyl side, 3 side chain; linkers in the order of their positions; H or OH if unused. Non-standard residues stand in square brackets, D forms with d. Residues, ends and D or L forms follow the SMILES beside them. X11 = CC(C)CNC(=N)NCCCC[C@H](N[*:1])C(=O)[*:2]; X14 = CCN(CC)C(=N)NCCCC[C@H](N[*:1])C(=O)[*:2]; X16 = CC(C)CNC(=N)NCCC[C@H](N[*:1])C(=O)[*:2]; X24 = N=C(NCCCC[C@H](N[*:1])C(=O)[*:2])N1CCC1; X19 = C/N=C(\NC)NCCCC[C@H](N[*:1])C(=O)[*:2]; X2 = CCN(C)C(=N)NCCCC[C@H](N[*:1])C(=O)[*:2]; X3 = CN(C)C(=N)NCCCC[C@H](N[*:1])C(=O)[*:2]; X6 = N=C(NCCC[C@H](N[*:1])C(=O)[*:2])N1CCC1; X23 = CN(C)C(=N)NCC[C@H](N[*:1])C(=O)[*:2]; X7 = CCN(C)C(=N)NCC[C@H](N[*:1])C(=O)[*:2]; X10 = CNC(=N)NCCCC[C@H](N[*:1])C(=O)[*:2]; X22 = CCCNC(=N)NCC[C@H](N[*:1])C(=O)[*:2]; Arg(ω-nPr) = CCCNC(=N)NCCC[C@H](N)C(=O)O; Arg(Me) = CNC(=N)NCCC[C@H](N)C(=O)O

Columns and labels:
[1] = target: T1, Pyroglutamylated RF-amide peptide receptor (Homo sapiens, UniProt Q96P65); test: Agonist activity at human QRFPR expressed in CHO cells co-expressing Galpha16 assessed as increase Ca2+ mobilization after 3 mins by Fluo-4 AM-based scanning fluorometery; assay type: functional, cell-based
T1 sequence (Q96P65 whole entry): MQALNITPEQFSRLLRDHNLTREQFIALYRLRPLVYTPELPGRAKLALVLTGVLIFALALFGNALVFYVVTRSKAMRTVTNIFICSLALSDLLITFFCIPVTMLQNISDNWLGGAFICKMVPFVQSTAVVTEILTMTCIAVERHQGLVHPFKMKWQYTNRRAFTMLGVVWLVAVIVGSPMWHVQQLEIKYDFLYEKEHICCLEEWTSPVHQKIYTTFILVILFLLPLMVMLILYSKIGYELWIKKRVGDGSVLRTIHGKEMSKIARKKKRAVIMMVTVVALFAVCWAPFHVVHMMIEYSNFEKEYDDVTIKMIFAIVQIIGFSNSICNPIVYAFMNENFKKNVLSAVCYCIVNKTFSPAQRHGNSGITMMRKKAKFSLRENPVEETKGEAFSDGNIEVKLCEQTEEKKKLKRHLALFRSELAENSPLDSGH
Summary of the method: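 CHO-Gα16 cells stably expressing human QRFPR, seeded at 40,000 cells/well 24 h ahead. Loaded 1 h with 2 µM Fluo-4 AM plus 0.01% pluronic acid, washed, then 30 min in HBSS with 2.5 mM probenecid and 5 mM HEPES. Compounds added at final 10^-11 to 10^-5 M; fluorescence recorded 3 min on a scanning fluorometer. EC50 from sigmoidal variable-slope fits, ≥3 experiments in triplicate.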

[2] = target: T1, Pyroglutamylated RF-amide peptide receptor; test: Antagonist activity at human QRFPR expressed in CHO cells co-expressing Galpha16 assessed as inhibition of 26RFa-induced Ca2+ mobilization preincubated for 15 mins followed by agonist addition measured after 3 mins by Fluo-4 AM-based scanning fluorometery; assay type: functional, cell-based
Summary of the method: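 CHO-Gα16-hQRFPR cells loaded 1 h with 2 µM Fluo-4 AM, then incubated 15 min with graded compound. A 10^-7 M final 26RFa pulse was given during recording. Background subtracted, baseline normalized to 100%, peak fluorescence taken per concentration. IC50 from sigmoidal variable-slope fits, ≥3 experiments in triplicate. Maximal effect at 10^-4 M expressed as % inhibition of the 26RFa (10^-7 M) response.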

Molecule | EC50 [1] [µM] | IC50 [2] [µM]
CN(C)C(=N)NCCCC[C@H](NC(=O)[C@H](Cc1ccccc1)NC(=O)[C@H](CO)NC(=O)[C@H](Cc1ccccc1)NC(=O)CNC(=O)CN)C(=O)N[C@@H](Cc1ccccc1)C(N)=O (H-GGFSF[X3]F-NH2) | > 100 | > 100
CCN(C)C(=N)NCC[C@H](NC(=O)[C@H](Cc1ccccc1)NC(=O)[C@H](CO)NC(=O)[C@H](Cc1ccccc1)NC(=O)CNC(=O)CN)C(=O)N[C@@H](Cc1ccccc1)C(N)=O (H-GGFSF[X7]F-NH2) | > 100 | > 100
CCN(CC)C(=N)NCCCC[C@H](NC(=O)[C@H](Cc1ccccc1)NC(=O)[C@H](CO)NC(=O)[C@H](Cc1ccccc1)NC(=O)CNC(=O)CN)C(=O)N[C@@H](Cc1ccccc1)C(N)=O (H-GGFSF[X14]F-NH2) | > 100 | > 100
N=C(NCCC[C@H](NC(=O)[C@H](Cc1ccccc1)NC(=O)[C@H](CO)NC(=O)[C@H](Cc1ccccc1)NC(=O)CNC(=O)CN)C(=O)N[C@@H](Cc1ccccc1)C(N)=O)N1CCC1 (H-GGFSF[X6]F-NH2) | > 100 | > 100
CCN(C)C(=N)NCCCC[C@H](NC(=O)[C@H](Cc1ccccc1)NC(=O)[C@H](CO)NC(=O)[C@H](Cc1ccccc1)NC(=O)CNC(=O)CN)C(=O)N[C@@H](Cc1ccccc1)C(N)=O (H-GGFSF[X2]F-NH2) | > 100 | > 100
CNC(=N)NCCCC[C@H](NC(=O)[C@H](Cc1ccccc1)NC(=O)[C@H](CO)NC(=O)[C@H](Cc1ccccc1)NC(=O)CNC(=O)CN)C(=O)N[C@@H](Cc1ccccc1)C(N)=O (H-GGFSF[X10]F-NH2) | > 100 | > 100
CC(C)CNC(=N)NCCCC[C@H](NC(=O)[C@H](Cc1ccccc1)NC(=O)[C@H](CO)NC(=O)[C@H](Cc1ccccc1)NC(=O)CNC(=O)CN)C(=O)N[C@@H](Cc1ccccc1)C(N)=O (H-GGFSF[X11]F-NH2) | 2.75 | 
CNC(=N)NCCC[C@H](NC(=O)[C@H](Cc1ccccc1)NC(=O)[C@H](CO)NC(=O)[C@H](Cc1ccccc1)NC(=O)CNC(=O)CNC(=O)[C@H](CCCCN)NC(=O)[C@H](CCCCN)NC(=O)[C@H](CCCNC(=N)N)NC(=O)[C@H](CO)NC(=O)[C@H](Cc1ccc(O)cc1)NC(=O)CNC(=O)[C@H](CC(N)=O)NC(=O)[C@H](CC(C)C)NC(=O)[C@H](CCC(=O)O)NC(=O)[C@H](CCC(=O)O)NC(=O)[C@H](C)NC(=O)[C@H](CC(C)C)NC(=O)[C@H](CC(N)=O)NC(=O)CNC(=O)[C@H](CC(C)C)NC(=O)[C@@H]1CCCN1C(=O)CNC(=O)[C@H](CO)NC(=O)[C@@H](N)[C@@H](C)O)C(=O)N[C@@H](Cc1ccccc1)C(N)=O (H-TSGPLGNLAEELNGYSRKKGGFSF[Arg(Me)]F-NH2) | 0.0069 | 
CCCNC(=N)NCC[C@H](NC(=O)[C@H](Cc1ccccc1)NC(=O)[C@H](CO)NC(=O)[C@H](Cc1ccccc1)NC(=O)CNC(=O)CN)C(=O)N[C@@H](Cc1ccccc1)C(N)=O (H-GGFSF[X22]F-NH2) | > 100 | > 100
CCCNC(=N)NCCC[C@H](NC(=O)[C@H](Cc1ccccc1)NC(=O)[C@H](CO)NC(=O)[C@H](Cc1ccccc1)NC(=O)CNC(=O)CN)C(=O)N[C@@H](Cc1ccccc1)C(N)=O (H-GGFSF[Arg(ω-nPr)]F-NH2) | 1.4 | 
H-GGFSFRF-NH2 | 1.64 | 
N=C(NCCCC[C@H](NC(=O)[C@H](Cc1ccccc1)NC(=O)[C@H](CO)NC(=O)[C@H](Cc1ccccc1)NC(=O)CNC(=O)CN)C(=O)N[C@@H](Cc1ccccc1)C(N)=O)N1CCC1 (H-GGFSF[X24]F-NH2) | > 100 | > 100
C/N=C(\NC)NCCCC[C@H](NC(=O)[C@H](Cc1ccccc1)NC(=O)[C@H](CO)NC(=O)[C@H](Cc1ccccc1)NC(=O)CNC(=O)CN)C(=O)N[C@@H](Cc1ccccc1)C(N)=O (H-GGFSF[X19]F-NH2) | > 100 | > 100
CN(C)C(=N)NCC[C@H](NC(=O)[C@H](Cc1ccccc1)NC(=O)[C@H](CO)NC(=O)[C@H](Cc1ccccc1)NC(=O)CNC(=O)CN)C(=O)N[C@@H](Cc1ccccc1)C(N)=O (H-GGFSF[X23]F-NH2) | > 100 | > 100
CC(C)CNC(=N)NCCC[C@H](NC(=O)[C@H](Cc1ccccc1)NC(=O)[C@H](CO)NC(=O)[C@H](Cc1ccccc1)NC(=O)CNC(=O)CN)C(=O)N[C@@H](Cc1ccccc1)C(N)=O (H-GGFSF[X16]F-NH2) | 1.5 | 
